Results taken from ChEMBL document CHEMBL5143722, “Antimicrobial Peptides against Multidrug-Resistant Pseudomonas aeruginosa Biofilm from Cystic Fibrosis Patients” (J Med Chem, 2022).
Calls of active or inactive are those of the source. No cut-off for these calls is given here.

What was measured:
Pseudomonas aeruginosa [1] = test: Induction of biofilm degradation of Pseudomonas aeruginosa clinical isolate 59 at 50 uM incubated for 1 hr by crystal violet staining analysis relative to control; format: functional
How it was run: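 Inoculum of 1 × 10^6 CFU/mL was grown 24 h at 37 °C without agitation to form biofilm. Wells were rinsed of unattached bacteria and exposed for 1 h to serial peptide dilutions (1.56–50 μM). They were then washed, stained with 0.1% crystal violet, and read at 590 nm with no-bacteria blanks. Biomass is given as % of untreated biofilm.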

Pseudomonas aeruginosa [2] = test: Induction of biofilm degradation of Pseudomonas aeruginosa clinical isolate 72 at sub MIC concentration incubated for 1 hr by crystal violet staining analysis; format: functional
How it was run: (§1)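 Bacteria at 1 × 10^6 CFU/mL in BM2 grown static at 37 °C for 24 h to form biofilm. Wells rinsed of unattached cells, then exposed for 1 h to serial peptide dilutions (1.56–50 μM). Washed, stained with 0.1% crystal violet, A590 read. Biomass given as % of untreated biofilm; no-bacteria wells as blanks. At least three biological repeats.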

Pseudomonas aeruginosa [3] = test: Antibiofilm activity against Pseudomonas aeruginosa clinical isolate 46 in basal medium 2 at 12.5 to 100 uM incubated for 24 hrs by resazurin staining based microtiter plate method; format: functional, organism-based; conditions: dose 12.5-100 µM
Pseudomonas aeruginosa [4] = test: Antibiofilm activity against Pseudomonas aeruginosa PAO1 in basal medium 2 at 12.5 to 100 uM incubated for 24 hrs by resazurin staining based microtiter plate method; format: functional, organism-based; conditions: dose 12.5-100 µM
[5] = tested on: Pseudomonas aeruginosa PAO1; test: Induction of biofilm degradation of Pseudomonas aeruginosa PAO1 in cystic fibrosis patient sputum at 10 uM incubated for 48 hr by resazurin staining based confocal microscopy analysis
Pseudomonas aeruginosa [6] = test: Antibiofilm activity against Pseudomonas aeruginosa clinical isolate 24 in basal medium 2 at 12.5 to 100 uM incubated for 24 hrs by resazurin staining based microtiter plate method; format: functional, organism-based; conditions: dose 12.5-100 µM
Pseudomonas aeruginosa [7] = test: Induction of biofilm degradation of Pseudomonas aeruginosa clinical isolate 59 at 50 uM incubated for 1 hr by crystal violet staining analysis
Pseudomonas aeruginosa [8] = test: Induction of biofilm degradation of Pseudomonas aeruginosa clinical isolate 59 at sub MIC concentration incubated for 1 hr by crystal violet staining analysis; format: functional; how it was run: as §1
Pseudomonas aeruginosa [9] = test: Antibiofilm activity against Pseudomonas aeruginosa clinical isolate 82 in basal medium 2 at 12.5 to 100 uM incubated for 24 hrs by resazurin staining based microtiter plate method; format: functional, organism-based; conditions: dose 12.5-100 µM
Pseudomonas aeruginosa [10] = test: Antibiofilm activity against Pseudomonas aeruginosa clinical isolate 46 assessed as inhibition of biofilm formation at MIC incubated for 24 hrs by crystal violet staining based microtiter plate method; format: functional, organism-based
How it was run: (§2)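 Washed overnight cultures in BM2 medium at 1 × 10^6 CFU/mL with 2-fold serial peptide dilutions in a U-bottom 96-well plate. Incubated 24 h at 37 °C without agitation. Unattached cells washed off, then 0.1% crystal violet stain read at 590 nm. No-bacteria blanks. Biomass expressed as % of untreated biofilm. At least three biological repeats.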

Pseudomonas aeruginosa [11] = test: Antibiofilm activity against Pseudomonas aeruginosa clinical isolate 59 assessed as inhibition of biofilm formation at MIC incubated for 24 hrs by crystal violet staining based microtiter plate method; format: functional
How it was run: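 In BM2, bacteria at 1 × 10^6 CFU/mL were incubated with 2-fold serial peptide dilutions for 24 h at 37 °C without agitation. Unattached cells were washed off, and the remaining biofilm was stained with 0.1% crystal violet and read at OD590. Blanks had no bacteria. Biomass is given as % of untreated biofilm; at least three biological repeats.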

Pseudomonas aeruginosa [12] = test: Drug resistance in Pseudomonas aeruginosa clinical isolate 24 in BM2 medium assessed as fold change in MIC
Pseudomonas aeruginosa [13] = test: Antibiofilm activity against Pseudomonas aeruginosa clinical isolate 24 assessed as inhibition of biofilm formation at MIC incubated for 24 hrs by crystal violet staining based microtiter plate method; format: functional, organism-based; how it was run: as §2
Pseudomonas aeruginosa [14] = test: Antibiofilm activity against Pseudomonas aeruginosa clinical isolate 995 assessed as inhibition of biofilm formation at MIC incubated for 24 hrs by crystal violet staining based microtiter plate method; format: functional, organism-based; how it was run: as §2
Pseudomonas aeruginosa [15] = test: Drug resistance in Pseudomonas aeruginosa PAO1 in BM2 medium assessed as fold change in MIC
Pseudomonas aeruginosa [16] = test: Antibiofilm activity against Pseudomonas aeruginosa clinical isolate 25 assessed as inhibition of biofilm formation at MIC incubated for 24 hrs by crystal violet staining based microtiter plate method; format: functional, organism-based; how it was run: as §2
Pseudomonas aeruginosa [17] = test: Antibiofilm activity against Pseudomonas aeruginosa clinical isolate 238 assessed as inhibition of biofilm formation at 1.56 uM incubated for 24 hrs by crystal violet staining based microtiter plate method; format: functional, organism-based; how it was run: as §2
Pseudomonas aeruginosa [18] = test: Antibiofilm activity against Pseudomonas aeruginosa clinical isolate 629 assessed as inhibition of biofilm formation at 1.56 uM incubated for 24 hrs by crystal violet staining based microtiter plate method; format: functional, organism-based; how it was run: as §2
Pseudomonas aeruginosa [19] = test: Antibiofilm activity against Pseudomonas aeruginosa clinical isolate 251 assessed as inhibition of biofilm formation at 1.56 uM incubated for 24 hrs by crystal violet staining based microtiter plate method; format: functional, organism-based; how it was run: as §2
Pseudomonas aeruginosa [20] = test: Antibiofilm activity against Pseudomonas aeruginosa PAO1 in artificial sputum medium at 25 uM incubated for 24 hrs by resazurin staining based microtiter plate method relative to control; format: functional
How it was run: (§3)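 Washed overnight culture set to OD ~0.05 in BM2, diluted 1:100 into artificial sputum medium (pH 6.9) in 24-well plates. Grown 3 days aerobically at 37 °C with agitation. Peptides (12.5–100 μM) added for 24 h with agitation. Biofilm disrupted by cellulase for 1 h at 37 °C. Resazurin 0.02% for 1–2 h, fluorescence ex 530/em 590 nm; viability as % of untreated wells.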

Pseudomonas aeruginosa [21] = test: Induction of biofilm degradation of Pseudomonas aeruginosa clinical isolate 24 derived from cystic fibrosis patient sputum at 1.56 to 50 uM by crystal violet based staining analysis; format: functional; conditions: dose 1.56-50 µM
How it was run: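 Biofilm grown from 1 × 10^6 CFU/mL in pooled CF patient sputum diluted 10-fold with BM2, static, 37 °C, 24 h. Unattached cells rinsed off, then serial peptide dilutions (1.56–50 μM) applied for 1 h. Washed and stained with 0.1% crystal violet, read at 590 nm. Reported as % of untreated biomass, with no-bacteria blanks.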

Pseudomonas aeruginosa [22] = test: Antibiofilm activity against Pseudomonas aeruginosa clinical isolate 59 assessed as inhibition of biofilm formation at 1.56 uM incubated for 24 hrs by crystal violet staining based microtiter plate method; format: functional, organism-based; how it was run: as §2
Pseudomonas aeruginosa [23] = test: Antibiofilm activity against Pseudomonas aeruginosa clinical isolate 82 in artificial sputum medium at 25 uM incubated for 24 hrs by resazurin staining based microtiter plate method relative to control; format: functional
How it was run: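 Overnight cultures were washed, resuspended in BM2 to OD ~0.05, and diluted 1:100 into artificial sputum medium (pH 6.9). Biofilms grew 3 days at 37 °C with aerobic agitation in 24-well plates. Peptides (12.5–100 μM) were then added for 24 h with agitation. Biofilm was disrupted with cellulase for 1 h at 37 °C. Resazurin (0.02%) was added for 1–2 h, fluorescence read at ex 530/em 590 nm, and viability expressed as % of untreated wells.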

Pseudomonas aeruginosa [24] = test: Antibiofilm activity against Pseudomonas aeruginosa clinical isolate 46 in artificial sputum medium at 100 uM incubated for 24 hrs by resazurin staining based microtiter plate method; format: functional, organism-based; how it was run: as §3
Pseudomonas aeruginosa [25] = test: Antibiofilm activity against Pseudomonas aeruginosa clinical isolate 46 assessed as inhibition of biofilm formation at 1.56 uM incubated for 24 hrs by crystal violet staining based microtiter plate method; format: functional, organism-based; how it was run: as §2

For `CC(C)C[C@H](NC(=O)[C@H](CC(C)C)NC(=O)[C@H](CC(C)C)NC(=O)[C@H](CC(C)C)NC(=O)[C@H](CC(C)C)NC(=O)[C@H](CC(C)C)NC(=O)[C@H](CC(C)C)NC(=O)[C@H](CC(C)C)NC(=O)[C@H](CC(C)C)NC(=O)[C@H](CCCCN)NC(=O)[C@H](CCCCN)NC(=O)[C@@H](N)CCCCN)C(=O)N[C@@H](CCCCN)C(=O)N[C@@H](CCCCN)C(=O)N[C@@H](CCCCN)C(N)=O`, the Activity (Pseudomonas aeruginosa [1]) was 40%, the Activity (Pseudomonas aeruginosa [2]) was “Active” and the Activity (Pseudomonas aeruginosa [3]) was “Active”. For the same compound, the Activity (Pseudomonas aeruginosa [4]) was “Active”, the Activity [5] was “Active” and the Activity (Pseudomonas aeruginosa [6]) was “Active”. The Activity (Pseudomonas aeruginosa [7]) was 40%, the Activity (Pseudomonas aeruginosa [8]) was “Active” and the Activity (Pseudomonas aeruginosa [9]) was “Active”.

`CC[C@H](C)[C@H](NC(=O)[C@H](CCCCN)NC(=O)[C@H](CCC(=O)O)NC(=O)[C@H](CCCCN)NC(=O)[C@H](CO)NC(=O)[C@H](CCCCN)NC(=O)[C@H](CCCNC(=N)N)NC(=O)[C@H](Cc1ccccc1)NC(=O)[C@H](Cc1ccccc1)NC(=O)[C@H](CC(=O)O)NC(=O)CNC(=O)[C@H](CC(C)C)NC(=O)[C@@H](N)CC(C)C)C(=O)NCC(=O)N[C@@H](CCCCN)C(=O)N[C@@H](CCC(=O)O)C(=O)N[C@@H](Cc1ccccc1)C(=O)N[C@@H](CCCCN)C(=O)N[C@@H](CCCNC(=N)N)C(=O)N[C@H](C(=O)N[C@H](C(=O)N[C@@H](CCC(N)=O)C(=O)N[C@@H](CCCNC(=N)N)C(=O)N[C@H](C(=O)N[C@@H](CCCCN)C(=O)N[C@@H](CC(=O)O)C(=O)N[C@@H](Cc1ccccc1)C(=O)N[C@@H](CC(C)C)C(=O)N[C@@H](CCCNC(=N)N)C(=O)N[C@@H](CC(N)=O)C(=O)N[C@@H](CC(C)C)C(=O)N[C@H](C(=O)N1CCC[C@H]1C(=O)N[C@@H](CCCNC(=N)N)C(=O)N[C@H](C(=O)N[C@@H](CCC(=O)O)C(=O)N[C@@H](CO)C(N)=O)[C@@H](C)O)C(C)C)[C@@H](C)CC)C(C)C)[C@@H](C)CC` was tested, and the Activity (Pseudomonas aeruginosa [1]) was 40%, the inhibition (Pseudomonas aeruginosa [10]) was “Active” and the “inhibition (INH)” value (Pseudomonas aeruginosa [11]) was 30%. For the same compound, the “fold change (FC)” value (Pseudomonas aeruginosa [12]) was less than 20, the Activity (Pseudomonas aeruginosa [3]) was “Active” and the Activity (Pseudomonas aeruginosa [4]) was “Active”. The inhibition (Pseudomonas aeruginosa [13]) was “Active”, the inhibition (Pseudomonas aeruginosa [14]) was “Active” and the “fold change (FC)” value (Pseudomonas aeruginosa [15]) was less than 20. For the same compound, the Activity (Pseudomonas aeruginosa [6]) was “Active”, the inhibition (Pseudomonas aeruginosa [16]) was “Active” and the Activity (Pseudomonas aeruginosa [9]) was “Active”.

In the case of `CC(C)C[C@H](NC(=O)[C@H](CC(C)C)NC(=O)[C@H](CCCCN)NC(=O)[C@H](CC(C)C)NC(=O)[C@H](CC(C)C)NC(=O)[C@H](CCCCN)NC(=O)[C@H](CCCCN)NC(=O)[C@H](CC(C)C)NC(=O)[C@H](CC(C)C)NC(=O)[C@H](CCCCN)NC(=O)[C@H](CCCCN)NC(=O)[C@H](CC(C)C)NC(=O)[C@H](CC(C)C)NC(=O)[C@H](CCCCN)NC(=O)[C@@H](N)CC(C)C)C(N)=O`, the inhibition (Pseudomonas aeruginosa [17]) is reported as “Active”, the inhibition (Pseudomonas aeruginosa [18]) is reported as “Active” and the inhibition (Pseudomonas aeruginosa [19]) is reported as “Active”. For the same compound, the inhibition (Pseudomonas aeruginosa [10]) was “Active”, the Activity (Pseudomonas aeruginosa [20]) was 66.7% and the “fold change (FC)” value (Pseudomonas aeruginosa [12]) was less than 20. The Activity (Pseudomonas aeruginosa [21]) was “Active”, the inhibition (Pseudomonas aeruginosa [13]) was “Active” and the inhibition (Pseudomonas aeruginosa [14]) was “Active”. The Activity [5] was “Active”, the “fold change (FC)” value (Pseudomonas aeruginosa [15]) was less than 20 and the inhibition (Pseudomonas aeruginosa [22]) was “Active”. For the same compound, the Activity (Pseudomonas aeruginosa [23]) was 57.94%, the inhibition (Pseudomonas aeruginosa [16]) was “Active” and the Activity (Pseudomonas aeruginosa [24]) was “Active”. The inhibition (Pseudomonas aeruginosa [25]) was “Active”.
